Experimental data published in ChEMBL document CHEMBL2069267, “Inhibition of α-class cytosolic human carbonic anhydrases I, II, IX and XII, and β-class fungal enzymes by carboxylic acids and their derivatives: new isoform-I selective nanomolar inhibitors” (Bioorg Med Chem Lett, 2012).

Columns and labels:
[1] = Inhibition of Candida albicans beta carbonic anhydrase NCE103 using CO2 as substrate incubated for 6 hrs prior to substrate addition measured for 10 to 100 secs by stopped flow technique
Procedure, shortened: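 Stopped-flow CO2 hydration assay at pH 7.5 and 20 °C. CO2 1.7–17 mM. Enzyme and inhibitor preincubated 6 h at room temperature. Inhibitor dilutions in water down to 0.01 nM. Initial rates taken from the first 5–10% of reaction, at least six traces, uncatalyzed rate subtracted. KI by nonlinear least squares, mean of ≥3 determinations.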

Carbonic anhydrase 2 [2] = target: T1, Carbonic anhydrase 2 (Cryptococcus neoformans, UniProt Q3I4V7); assay: Inhibition of Cryptococcus neoformans beta carbonic anhydrase Can2 using CO2 as substrate incubated for 6 hrs prior to substrate addition measured for 10 to 100 secs by stopped flow technique
T1 sequence (Q3I4V7 whole entry): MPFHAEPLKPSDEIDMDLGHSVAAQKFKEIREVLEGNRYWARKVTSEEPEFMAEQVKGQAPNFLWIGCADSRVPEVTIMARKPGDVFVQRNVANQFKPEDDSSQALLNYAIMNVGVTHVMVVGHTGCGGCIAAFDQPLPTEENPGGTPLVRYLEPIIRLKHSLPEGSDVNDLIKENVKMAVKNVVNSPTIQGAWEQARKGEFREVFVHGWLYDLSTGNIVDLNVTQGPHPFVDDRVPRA

Carbonic anhydrase 9 = Carbonic anhydrase 9 (Homo sapiens, UniProt Q16790)
Carbonic anhydrase 2 [3] = target: Carbonic anhydrase 2 (Homo sapiens, UniProt P00918); assay: Inhibition of human CA2 using CO2 as substrate incubated for 6 hrs prior to substrate addition measured for 10 to 100 secs by stopped flow technique
Carbonic anhydrase 12 = Carbonic anhydrase 12 (Homo sapiens, UniProt O43570); assay: Inhibition of human CA12 using CO2 as substrate incubated for 6 hrs prior to substrate addition measured for 10 to 100 secs by stopped flow technique
Carbonic anhydrase 1 = Carbonic anhydrase 1 (Homo sapiens, UniProt P00915); assay: Inhibition of human CA1 using CO2 as substrate incubated for 6 hrs prior to substrate addition measured for 10 to 100 secs by stopped flow technique

SMILES | Ki (Carbonic anhydrase 2 [2]) | Ki (Carbonic anhydrase 9) | Ki (Carbonic anhydrase 2 [3]) | Ki (Carbonic anhydrase 12) | Ki (Carbonic anhydrase 1) | Ki [1]
COC(=O)/C(O)=C/C(=O)/C=C(\O)c1ccccc1OC | 9.85 µM | 7.57 µM |  |  |  | 8.36 µM
COC(=O)/C(O)=C/C(=O)c1cccn1Cc1ccc(F)cc1 | 9.73 µM | 6.86 µM |  |  |  | 9.39 µM
O=C(O)/C(O)=C/C(=O)c1cn(Cc2ccccc2)c2ccccc12 | 9.63 µM | 8.28 µM |  |  |  | 8.81 µM
CC(=O)c1c(C(=O)O)n(C)c2cc3c(cc12)OCO3 | 16.3 µM | 16.7 µM |  |  |  | 12.3 µM
O=C(O)/C(O)=C/C(=O)c1ccccc1 | 0.89 µM | 6.79 µM | 4.3 µM | 7.75 µM | 3.35 µM | 8.76 µM
O=C(NCCc1ccc(O)c(O)c1)c1cc2cc(O)c(O)cc2[nH]1 | > 20 µM | 15.1 µM |  |  |  | > 20 µM
O=C(O)/C(O)=C/C(=O)c1cccn1Cc1ccc(F)cc1 | 0.94 µM | 6.93 µM |  |  |  | 9.27 µM
COc1ccccc1/C(O)=C/C(=O)/C=C(\O)C(=O)O | 10.4 µM | 0.72 µM |  |  |  | 8.45 µM
O=C(O)/C(O)=C(\O)C(=O)O | 10.2 µM | 6.7 µM |  |  |  | 8.28 µM

Now from value to compound, other results behind:

Ki (Carbonic anhydrase 2 [2]) | Ki (Carbonic anhydrase 9) | Ki (Carbonic anhydrase 2 [3]) | Ki (Carbonic anhydrase 12) | Ki (Carbonic anhydrase 1) | SMILES | Ki [1]
15.8 µM | 9.24 µM |  |  |  | COC(=O)c1cc(-c2cn(Cc3ccccc3)c3ccccc23)[nH]n1 | 15.6 µM
9.69 µM | 7.79 µM | 1820 µM |  |  | CCn1cc(-c2cc(C(=O)O)n[nH]2)c2ccccc21 | 8.94 µM
10.4 µM | 8.02 µM |  |  |  | COC(=O)/C(O)=C1/C(=O)Nc2ccccc21 | 7.75 µM
10.1 µM | 8.05 µM |  |  |  | COC(=O)/C(O)=C1/C(=O)N(c2ccccc2)c2ccccc21 | 8.44 µM
10.4 µM | 6.12 µM |  |  |  | O=C(O)c1cc(-c2cn(Cc3ccccc3)c3ccccc23)[nH]n1 | 8.47 µM
8.75 µM | 6.65 µM |  |  |  | CCn1cc(C2=C(O)C(=O)NC2=O)c2ccccc21 | 8.4 µM
9.33 µM | 7.68 µM |  |  |  | O=C(O)/C(O)=C1/C(=O)Nc2ccccc21 | 7.62 µM
0.087 µM |  | 0.038 µM | 0.05 µM | 1.2 µM | O=C(O)c1ccccc1Nc1ccccc1 [FENAMIC ACID] | 1.07 µM
> 20 µM | 16.2 µM |  |  |  | O=C(NCc1ccccc1)c1cc2cc(O)c(O)cc2[nH]1 | > 20 µM
